Experimental data published in ChEMBL document CHEMBL1165943, “Design and synthesis of new anticancer pyrimidines with multiple-kinase inhibitory effect” (Bioorg Med Chem, 2010).
Active and inactive are the calls of the source. No cut-off for these calls is given here.

Assays:
[1] = system: TK-10; test: Cytotoxicity against human TK10 cells assessed as cell growth at 10 uM after 48 hrs by sulforhodamine B assay; format: functional; settings: TK-10, 48 h, read-out: Activity
[2] = system: SK-MEL-2; test: Cytotoxicity against human SK-MEL-2 cells assessed as cell growth at 0.001 uM after 48 hrs by sulforhodamine B assay; format: functional; settings: SK-MEL-2, 48 h, read-out: Activity
[3] = system: Malme-3M; test: Growth inhibition of human MALME-3M cells after 48 hrs by sulforhodamine B assay; format: functional, cell-based
How it was run: (§1)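 Cells grown in RPMI 1640 with 5% FBS and 2 mM L-glutamine, seeded at 5,000–40,000 cells/well according to doubling time. After 24 h, time-zero plates are TCA-fixed. Five concentrations (10-fold or ½log dilutions, DMSO stocks) are applied for 48 h at 37 °C, 5% CO₂. Cells are TCA-fixed, SRB-stained and read at 515 nm. IC₅₀ is taken from [(Ti−Tz)/(C−Tz)]×100 = 50.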

[4] = system: NCI/ADR-RES; test: Growth inhibition of human NCI/ADR-RES cells after 48 hrs by sulforhodamine B assay; format: functional, cell-based; settings: for CC50: read-out: LC50 (the source's name); how it was run: as §1
[5] = system: SF-268; test: Cytotoxicity against human SF268 cells assessed as cell growth at 100 nM after 48 hrs by sulforhodamine B assay; format: functional; settings: SF-268, 48 h, read-out: Activity
[6] = system: Malme-3M; test: Cytotoxicity against human MALME-3M cells assessed as cell growth at 10 uM after 48 hrs by sulforhodamine B assay; format: functional; settings: read-out: Activity
[7] = system: NCI-H23; test: Cytotoxicity against human NCI-H23 cells assessed as cell growth at 0.01 uM after 48 hrs by sulforhodamine B assay; format: functional; settings: NCI-H23, 48 h, read-out: Activity
[8] = system: NCI-H460; test: Cytotoxicity against human NCI-H460 cells assessed as cell growth at 0.001 uM after 48 hrs by sulforhodamine B assay; format: functional; settings: NCI-H460, 48 h, read-out: Activity
[9] = system: DU-145; test: Growth inhibition of human DU145 cells after 48 hrs by sulforhodamine B assay; format: functional, cell-based; settings: for CC50: read-out: LC50 (the source's name); how it was run: as §1
[10] = system: DU-145; test: Cytotoxicity against human DU145 cells assessed as cell growth at 0.001 uM after 48 hrs by sulforhodamine B assay; format: functional; settings: DU-145, 48 h, read-out: Activity
[11] = system: 786-0; test: Cytotoxicity against human 786-0 cells assessed as cell growth at 0.01 uM after 48 hrs by sulforhodamine B assay; format: functional; settings: 786-0, 48 h, read-out: Activity
How it was run: (§2)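 Cells grown in RPMI 1640 with 5% FBS and 2 mM L-glutamine, seeded at 5,000–40,000 cells/well by doubling time. Time-zero plates TCA-fixed after 24 h. Five concentrations (10-fold or half-log dilutions from DMSO stock) added; 48 h at 37 °C, 5% CO2. Cold TCA fixation (final 10%, 60 min, 4 °C), 0.4% SRB stain, dye solubilized in 10 mM trizma base, A515.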

[12] = system: SF-268; test: Cytotoxicity against human SF268 cells assessed as cell growth at 0.01 uM after 48 hrs by sulforhodamine B assay; format: functional; settings: SF-268, 48 h, read-out: Activity
[13] = system: SK-MEL-5; test: Cytotoxicity against human SK-MEL-5 cells assessed as cell growth at 100 nM after 48 hrs by sulforhodamine B assay; format: functional; settings: SK-MEL-5, 48 h, read-out: Activity
[14] = system: OVCAR-8; test: Cytotoxicity against human OVCAR8 cells assessed as cell growth at 10 uM after 48 hrs by sulforhodamine B assay; format: functional; settings: OVCAR-8, 48 h, read-out: Activity
[15] = system: K562; test: Cytotoxicity against human K562 cells assessed as cell growth at 100 nM after 48 hrs by sulforhodamine B assay; format: functional; settings: K562, 48 h, read-out: Activity
[16] = system: SK-OV-3; test: Growth inhibition of human SKOV3 cells after 48 hrs by sulforhodamine B assay; format: functional, cell-based; settings: SK-OV-3, 48 h; how it was run: as §1
[17] = system: HCT-15; test: Cytotoxicity against human HCT15 cells assessed as cell growth at 0.01 uM after 48 hrs by sulforhodamine B assay; format: functional; settings: HCT-15, 48 h, read-out: Activity
[18] = system: MDA-MB-435; test: Growth inhibition of human MDA-MB-435 cells after 48 hrs by sulforhodamine B assay; format: functional, cell-based; settings: MDA-MB-435, 48 h; for CC50: read-out: LC50 (the source's name); how it was run: as §1
[19] = system: HOP-62; test: Cytotoxicity against human HOP62 cells assessed as cell growth at 100 nM after 48 hrs by sulforhodamine B assay; format: functional; settings: HOP-62, 48 h, read-out: Activity
[20] = system: NCI-H460; test: Cytotoxicity against human NCI-H460 cells assessed as cell growth at 100 nM after 48 hrs by sulforhodamine B assay; format: functional; settings: NCI-H460, 48 h, read-out: Activity
[21] = system: NCI-H460; test: Growth inhibition of human NCI-H460 cells after 48 hrs by sulforhodamine B assay; format: functional, cell-based; settings: NCI-H460, 48 h; for CC50: read-out: LC50 (the source's name); how it was run: as §1
[22] = system: CAKI-1; test: Cytotoxicity against human Caki1 cells assessed as cell growth at 0.001 uM after 48 hrs by sulforhodamine B assay; format: functional; settings: CAKI-1, 48 h, read-out: Activity; how it was run: as §2
[23] = system: IGROV-1; test: Cytotoxicity against human IGROV1 cells assessed as cell growth at 10 uM after 48 hrs by sulforhodamine B assay; format: functional; settings: IGROV-1, 48 h, read-out: Activity
[24] = system: DU-145; test: Cytotoxicity against human DU145 cells assessed as cell growth at 1 uM after 48 hrs by sulforhodamine B assay; format: functional; settings: DU-145, 48 h, read-out: Activity
[25] = system: SNB-19; test: Cytotoxicity against human SNB19 cells assessed as cell growth at 10 uM after 48 hrs by sulforhodamine B assay; format: functional; settings: SNB-19, 48 h, read-out: Activity
[26] = system: MDA-MB-435; test: Cytotoxicity against human MDA-MB-435 cells assessed as cell growth at 100 nM after 48 hrs by sulforhodamine B assay; format: functional; settings: MDA-MB-435, 48 h, read-out: Activity
[27] = system: HL-60(TB); test: Cytotoxicity against human HL-60(TB) cells assessed as cell growth at 0.001 uM after 48 hrs by sulforhodamine B assay; format: functional; settings: HL-60, 48 h, read-out: Activity
How it was run: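 Five-concentration HL-60(TB) test in RPMI 1640 with 5% FBS and 2 mM L-glutamine. Cells are plated at 5,000–40,000/well and a TCA-fixed time-zero plate is read at drug addition after 24 h. Drug is dissolved in DMSO and given as five 10-fold or ½log dilutions for 48 h at 37 °C, 5% CO2. Settled cells are fixed with TCA, stained with SRB and read at 515 nm.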

[28] = system: MOLT-4; test: Cytotoxicity against human MOLT4 cells assessed as cell growth at 100 nM after 48 hrs by sulforhodamine B assay; format: functional; settings: MOLT-4, 48 h, read-out: Activity
[29] = Homo sapiens, NCI/ADR-RES, 48 h

CC(=O)Nc1cccc(-c2ccc(-c3ccnc(NC(=O)Nc4cc(C(F)(F)F)cc(C(F)(F)F)c4)n3)cn2)c1.Cl
growth at 10 µM [1]: -54%
growth at 0.001 µM [2]: 95%
LC50 [3]: inactive
GI50 ([3]; Homo sapiens, Malme-3M, 48 h): 2.01 µM
TGI ([3]; Homo sapiens, Malme-3M, 48 h): 4.48 µM
IC50 ([3]; Homo sapiens, Malme-3M, 48 h, read-out: IC50): 2.01 µM
GI50 [4, 29]: 3.66 µM
TGI [4, 29]: 47.4 µM
IC50 ([4]; Homo sapiens, NCI/ADR-RES, 48 h, read-out: IC50): 3.66 µM
CC50 [4, 29]: > 100 µM
growth at 0.1 µM [5]: 93%
growth at 10 µM [6]: -49%
growth at 0.01 µM [7]: 92%
growth at 0.001 µM [8]: 95%
GI50 ([9]; Homo sapiens, DU-145, 48 h): 6.57 µM
TGI ([9]; Homo sapiens, DU-145, 48 h): 19.6 µM
IC50 ([9]; Homo sapiens, DU-145, 48 h, read-out: IC50): 6.57 µM
CC50 ([9]; Homo sapiens, DU-145, 48 h): 47 µM
growth at 0.001 µM [10]: 112%
growth at 0.01 µM [11]: 98%
growth at 0.01 µM [12]: 95%
growth at 0.1 µM [13]: 73%
growth at 10 µM [14]: -84%
growth at 0.1 µM [15]: 69%
GI50 [16]: 13.1 µM
IC50 [16]: 13.1 µM
LC50 (concentration giving 50% net cell kill) [16]: 78.8 µM
TGI [16]: 32.2 µM
growth at 0.01 µM [17]: 91%
GI50 [18]: 2.31 µM
IC50 [18]: 2.31 µM
TGI [18]: 6.8 µM
CC50 [18]: > 100 µM
growth at 0.1 µM [19]: 100%
growth at 0.1 µM [20]: 79%
GI50 [21]: 2.06 µM
IC50 [21]: 2.06 µM
TGI [21]: 7.07 µM
CC50 [21]: 59.7 µM
growth at 0.001 µM [22]: 108%
growth at 10 µM [23]: -21%
growth at 1 µM [24]: 38%
growth at 10 µM [25]: -88%
growth at 0.1 µM [26]: 89%
growth at 0.001 µM [27]: 95%
growth at 0.1 µM [28]: 69%

CC(=O)c1ccccc1-c1ccc(-c2ccnc(NC(=O)Nc3cc(N4CCOCC4)cc(C(F)(F)F)c3)n2)cn1
growth at 10 µM [1]: 27%
growth at 0.001 µM [2]: 102%
TGI ([3]; Homo sapiens, Malme-3M, 48 h): > 100 µM
CC50 ([3]; Homo sapiens, Malme-3M, 48 h, read-out: LC50 (the source's name)): > 100 µM
IC50 ([3]; malme-3m): Not Active
TGI [4, 29]: > 100 µM
CC50 [4, 29]: > 100 µM
IC50 ([4]; nci/adr-res): Not Active
growth at 0.1 µM [5]: 90%
growth at 10 µM [6]: 61%
growth at 0.01 µM [7]: 99%
growth at 0.001 µM [8]: 109%
TGI ([9]; Homo sapiens, DU-145, 48 h): > 100 µM
CC50 ([9]; Homo sapiens, DU-145, 48 h): > 100 µM
IC50 ([9]; du-145): Not Active
growth at 0.001 µM [10]: 100%
growth at 0.01 µM [11]: 100%
growth at 0.01 µM [12]: 90%
growth at 0.1 µM [13]: 84%
growth at 10 µM [14]: 53%
growth at 0.1 µM [15]: 69%
GI50 [16]: > 100 µM
IC50 [16]: 9.42 µM
LC50 (concentration giving 50% net cell kill) [16]: > 100 µM
TGI [16]: > 100 µM
growth at 0.01 µM [17]: 98%
GI50 [18]: > 100 µM
IC50 [18]: > 100 µM
TGI [18]: > 100 µM
CC50 [18]: > 100 µM
growth at 0.1 µM [19]: 100%
growth at 0.1 µM [20]: 91%
GI50 [21]: > 100 µM
IC50 [21]: > 100 µM
TGI [21]: > 100 µM
CC50 [21]: > 100 µM
growth at 0.001 µM [22]: 97%
growth at 10 µM [23]: 41%
growth at 1 µM [24]: 19%
growth at 10 µM [25]: 26%
growth at 0.1 µM [26]: 92%
growth at 0.001 µM [27]: 92%
growth at 0.1 µM [28]: 75%
